The list is not random: actives were taken first. Their share in the collection is about 3.1%.
FN deposition inh – fibronectin deposition inhibition; inhibition, % at 12.6 µM; AH1F fibroblasts, Alexa488-fibronectin deposition fluorescence, overnight; AID 743247; 350,000 compounds, 0.086% hits;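 active = mean inhibition across replicates of 30% or more, regardless of how many single replicates reach that level; inconclusive = mean under 30% yet at least half of replicates reach 30%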;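 also: positive control wells lacked labelled fibronectin entirely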
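Material: AH1F fibroblast monolayer depositing Alexa488-labelled fibronectin into matrix / Amount: 10000 AH1F cells per well / Signal: fluorescence 485/525 nm / Medium: DMEM, 2% serum / Compound: single dose, pinned / Incubation: 1 h cell adhesion before compound, then overnight fibronectin incubation / Reagent: Alexa488-FN, 24 nM final / Read-out: inhibition of fibronectin deposition signal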
PAX8 inh HTS – lowers PAX8-driven luciferase in RMG-I cells; inhibition, % at 12.6 µM; 360,000 compounds, 1.2% hits; AID 652154; RMG-I TPO-luciferase reporter, SteadyGlo, 24 h;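 active = mean replicate inhibition at least 60% with every replicate also reaching 60%; inconclusive = only one of the two criteria is met; inactive = mean below 60% and not all replicates reaching 60%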;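 also: luciferase light reporting Pax8 driven TPO promoter activity; plate controls were median of neutral control wells for no effect and mitoxantrone controls for full effect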
EWS-Fli block – inhibitors of EWS/Fli oncoprotein transcriptional activity; A673 NR0B1-luciferase reporter, viability-normalised; inhibition, % at 12.6 µM; 350,000 compounds, 0.67% hits; AID 651661;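 active = mean inhibition of at least 50% after viability correction, with every replicate also passing that limit; inconclusive = mean reaches 50% but only one of two replicates passes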;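 also: firefly luciferase signal divided by Alamar Blue viability fluorescence both relative to DMSO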
PGC1a acetyl inh – lowers PGC1a acetylation signal in U2OS cells; inhibition, % at 15.6 µM; AlphaScreen anti-acetyl-lysine; with virally co-expressed GCN5 acetyltransferase; 350,000 compounds, 0.17% hits;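 active = every replicate shows inhibition of at least 40%; inconclusive = mean inhibition at least 40% but some replicate below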;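 also: 0% = neutral control wells and 100% = positive control wells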
FGF22 binding – shifts melting point of recombinant human FGF22 | activity (Tm shift, normalised), % at 9.99 µM | 340,000 compounds, 1.5% hits | Q9HCT0 | recombinant FGF22 thermal shift, SYPRO orange fluorescence; percent of sucrose octasulfate shift, DMSO zero;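 active = mean Tm shift, scaled 0 neutral to 100 positive control, at about 1.3% or above, every replicate too, limit read from the data; inconclusive = no clear call, values can overlap the other calls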
Target sequence (Q9HCT0 whole entry, looked up): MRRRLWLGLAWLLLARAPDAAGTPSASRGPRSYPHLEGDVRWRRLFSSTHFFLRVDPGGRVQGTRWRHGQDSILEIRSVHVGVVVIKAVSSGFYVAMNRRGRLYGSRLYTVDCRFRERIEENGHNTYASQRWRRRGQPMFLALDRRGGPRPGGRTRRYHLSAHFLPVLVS
Env fusion inh – inhibitors of HIV Env-mediated cell fusion | inhibition, % at 12.3 µM | HeLa-JRFL Env/CEM21 cell fusion, luciferase | 360,000 compounds, 1.1% hits;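 active = mean replicate inhibition score of at least 50 and every replicate individually at or above 50; inconclusive = only one of the two criteria met; inactive = mean below 50 and not all replicates reaching 50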;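 also: 0% = plate neutral controls and 100% = maraviroc near 300 nM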
* marks the source's active call; other numbers are inactive results; u = inconclusive; x = no result given; [ ] = remark or other dose.

SMILES | FN deposition inh | PAX8 inh HTS | EWS-Fli block | PGC1a acetyl inh | FGF22 binding | Env fusion inh
C[C@H]1CN([C@@H](C)CO)C(=O)Cc2cc(NC(=O)Nc3ccc4c(c3)OCO4)ccc2O[C@@H]1CN(C)Cc1ccc(-c2ccccc2)cc1 | x | 78* | -1 | 4 | 0 | 44[16.7 µM]
COc1ccc(C(=O)NCc2nnc(SCC(=O)N3CCC(C)CC3)o2)cc1 | 0 | -5 | -8 | x | 44* | 1
C[C@@H]1CN([C@H](C)CO)C(=O)c2cc(NC(=O)NC3CCCCC3)ccc2O[C@@H](C)CCCCO[C@H]1CN(C)Cc1ccc(C(F)(F)F)cc1 | x | 105* | -25 | 11 | 0 | u
O=C(NNC(=O)C1CC1)c1cc2cc3ccccc3nc2s1 | 0 | -5 | -10 | x | 43* | 6
Cc1cc(SCC(=O)N(CC(C)C)c2c(N)n(CC(C)C)c(=O)[nH]c2=O)nc2ccccc12 | 0 | -5 | 4 | 9 | 0 | 2
Cn1c(=O)oc2cc(S(=O)(=O)N3CCc4ccccc43)ccc21 | -1 | 0 | 19 | -1 | 0 | 7
COC(=O)C1=C(C(=O)OC)[C@]2([C@H]3CCCCN[C@@H](Cc4ccccc4)C(=O)N3Cc3ccccc3)C=C[C@H]1O2 | -32 | 74* | 19 | x | 0 | 65*
Cc1nc(NC(=O)CCl)sc1C(=O)N(C)C | 9 | 19 | 22 | x | 43* | 24
C[C@H](CO)N1C[C@H](C)[C@@H](CN(C)CC2CC2)Oc2cc(-c3ccccc3)ccc2S1(=O)=O | 13 | x | -16 | 1 | 0 | 3[16.7 µM]
COc1ccc(NC(=O)N(C)C[C@H]2Oc3c(NC(=O)Nc4cccc5ccccc45)cccc3C(=O)N([C@@H](C)CO)C[C@@H]2C)cc1 | 12 | x | -24 | -1 | 0 | x
O=C(C[C@H]1CC[C@@H]2[C@H](COC[C@H](O)CN2C(=O)c2ccc3c(c2)OCO3)O1)NCCN1CCCCC1 | -1 | -2 | -4 | -4 | 0 | -5[16.7 µM]
C[C@H](CO)N1C[C@H](C)[C@@H](CN(C)S(=O)(=O)c2ccccc2)Oc2ccc(NC(=O)CCCN(C)C)cc2CC1=O | -8 | -7 | -7 | -4 | 0 | x
C[C@H](CO)N1C[C@H](C)[C@H](CN(C)C(=O)CN2CCOCC2)Oc2cc(C#Cc3cccc(F)c3)ccc2S1(=O)=O | 0 | x | -3 | -5 | 0 | 3[16.7 µM]
CC(C)NC(=O)Nc1ccc2c(c1)C(=O)N([C@@H](C)CO)C[C@@H](C)[C@H](CN(C)C(=O)Nc1ccc(F)cc1)OCCCC[C@H](C)O2 | 3 | -4 | 4 | 2 | -1 | 5[16.7 µM]
CCCCc1c(-c2ccccc2OC)ncn1C(C)c1ccccc1 (stereo unspecified) | 12 | 10 | 16 | x | 0 | 76*
CN(C(=O)COc1ncnc2sccc12)c1ccccc1 | 3 | -29 | 10 | 0 | 43* | -13
Fc1cccc(CSc2ccc(-c3ccco3)nn2)c1 | -7 | -107 | x | -2 | x | -121
COc1cccc(C(=O)Nc2ccc3ccccc3c2)c1 | 2 | -16 | 13 | -25 | 0 | -272
CSCC(O)Cn1[nH]c(=O)c2cc(Cl)c(Cl)cc2c1=O (stereo unspecified) | 1 | 22 | -1 | 84* | 0 | 3
C=CCn1c(SCC(=O)NCc2ccc3c(c2)OCO3)nc2scc(-c3ccccc3)c2c1=O | 0 | 19 | x | 2 | x | 119*
CCOc1cc(CNCc2ccncc2)cc(Br)c1OCc1ccc(F)cc1 | -6 | x | x | -5 | x | 63*
C=CCn1c(SCC(=O)Nc2ccccc2-c2ccccc2)nc2cc(C(=O)O)ccc2c1=O | -4 | -20 | 9 | 1 | 43* | 18
Cc1ccc(C(=O)O/N=C2\CCCc3ccccc32)cc1 | 6 | x | x | 2 | x | -44
Fc1cccc(C2NN=C(c3ccccc3)S2)c1 (stereo unspecified) | 1 | -29 | 8 | -2 | 44* | -105
C[C@@H]1CCCCO[C@@H](CN(C)S(=O)(=O)c2ccc(F)cc2)[C@H](C)CN([C@@H](C)CO)C(=O)c2cc(NC(=O)C3CCCCC3)ccc2O1 | 0 | -6 | -8 | -7 | x | 10[16.7 µM]
C#CCN(C[C@H]1[C@H](OC(=O)Nc2cccs2)[C@H](OC(=O)Nc2cccs2)CN(C(=O)OC(C)C)N1C(=O)OC(C)C)S(=O)(=O)c1ccc(C)cc1 | x | u | 26 | x | 0 | 117*
CN1C(=O)c2cc(NC(=O)c3cccc(F)c3)ccc2OC[C@H]2O[C@@H](CC(=O)Nc3ccccc3)CC[C@H]21 | 11 | 10 | 6 | 0 | 0 | x
Cc1cc(C(=O)Nc2nc(-c3ccccn3)cs2)ccc1[N+](=O)[O-] | 4 | 25 | 12 | 7 | 1 | u

Screening data from PubChem.
